Measured values published in ChEMBL document CHEMBL1153319, “Dancing of the second aromatic residue around the 6,8-diazabicyclo[3.2.2]nonane framework: influence on sigma receptor affinity and cytotoxicity” (J Med Chem, 2009).

Key:
[1] = biological target: Sigma non-opioid intracellular receptor 1 (Homo sapiens, UniProt Q99720); assay: Binding affinity to sigma 1 receptor
How it was run: (§1)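 Guinea pig brain homogenate (about 75 µg protein) incubated with test compound, 2 nM [3H]-(+)-pentazocine (Kd 2.9 nM) in 50 mM Tris pH 7.4, 180 min at 37 °C. Nonspecific binding with 10 µM unlabeled (+)-pentazocine. Rapid filtration, water washes, solid scintillator counting. Ki by Cheng–Prusoff from six-concentration competition curves, triplicates, mean ± SEM of three experiments; single-point lines give inhibition at 1 µM.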

[2] = biological target: Sigma non-opioid intracellular receptor 1 (Cavia porcellus, UniProt Q60492); assay: Displacement of [3H](+)-pentazocine from sigma 1 receptor in guinea pig brain membrane by scintillation analysis; format: cell membranes
[3] = Displacement of [3H]1,3-ditolylguanine from sigma 2 receptor in rat liver membrane by solid scintillation analysis; format: cell membranes
[4] = Selectivity for sigma 2 receptor in rat liver membrane over sigma 1 receptor in guinea pig brain membrane; format: cell membranes
5637 = assay: Cytotoxicity against human 5637 cells after 96 hrs by crystal violet staining; format: functional, cell-based; settings: Homo sapiens, 5637, 96 h
How it was run: (§2)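 Human tumour lines from DSMZ given a 20 µM primary screen for 96 h at 37 °C. Those cutting growth >50% versus untreated controls were then tested at 5 serial dilutions (DMSO stocks) for 96 h. Remaining cell density read by crystal violet staining. IC50 from least-squares dose-response fit using concentrations giving T/C 10–90%.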

RT-4 = assay: Cytotoxicity against human RT4 cells after 96 hrs by crystal violet staining; format: functional, cell-based; settings: RT-4, 96 h; how it was run: as §2
A-427 = assay: Cytotoxicity against human A427 cells after 96 hrs by crystal violet staining; format: functional, cell-based; settings: A-427, 96 h; how it was run: as §2
[5] = Cytotoxicity against human LCLC-103H cells after 96 hrs by crystal violet staining; format: functional, cell-based; how it was run: as §2
DAN-G = assay: Cytotoxicity against human DAN-G cells after 96 hrs by crystal violet staining; format: functional, cell-based; how it was run: as §2
MCF7 = assay: Cytotoxicity against human MCF7 cells after 96 hrs by crystal violet staining; format: functional, cell-based; settings: MCF7, 96 h; how it was run: as §2
[6] = biological target: Sigma non-opioid intracellular receptor 1 (Cavia porcellus) (UniProt Q60492); assay: Displacement of [3H](+)-pentazocine from sigma 1 receptor in guinea pig brain membrane at 1 uM by scintillation analysis; format: cell membranes; how it was run: as §1
Rattus norvegicus = species on record: Rattus norvegicus; assay: Displacement of [3H]1,3-ditolylguanine from sigma 2 receptor in rat liver membrane by solid scintillation analysis at 1 uM; format: cell membranes
[7] = Selectivity ratio of IC50 for sigma 2 receptor in rat liver membrane to IC50 for sigma 1 receptor in guinea pig brain membrane; format: cell membranes

Sigma non-opioid intracellular receptor 1 (Cavia porcellus), sequence (Q60492 whole entry): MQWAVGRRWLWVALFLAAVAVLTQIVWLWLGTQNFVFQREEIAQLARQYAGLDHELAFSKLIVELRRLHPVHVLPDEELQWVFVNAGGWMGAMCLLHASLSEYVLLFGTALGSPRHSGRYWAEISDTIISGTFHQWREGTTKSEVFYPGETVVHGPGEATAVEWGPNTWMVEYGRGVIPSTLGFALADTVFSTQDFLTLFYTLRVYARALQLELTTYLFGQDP
Sigma non-opioid intracellular receptor 1 (Cavia porcellus, UniProt Q60492), sequence (Q60492 whole entry): as above
Sigma non-opioid intracellular receptor 1 (Homo sapiens, UniProt Q99720), sequence (Q99720 whole entry): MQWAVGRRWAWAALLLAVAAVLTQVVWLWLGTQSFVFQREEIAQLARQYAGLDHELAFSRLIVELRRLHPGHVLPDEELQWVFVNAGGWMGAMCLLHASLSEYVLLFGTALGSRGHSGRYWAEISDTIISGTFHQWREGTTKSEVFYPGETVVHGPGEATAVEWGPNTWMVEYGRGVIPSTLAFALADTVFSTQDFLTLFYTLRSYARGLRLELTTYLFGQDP

Compound | Ki [1] | Ki [2] | Ki [3] | fold change (FC) [4] | IC50 5637 | IC50 (RT-4) | IC50 (A-427) | IC50 [5] | IC50 (DAN-G) | IC50 (MCF7) | Activity [6] | Activity (Rattus norvegicus) | Ratio IC50 [7]
C=CCN1CC2C(=O)CCC1CN2Cc1ccc(OC)cc1 (stereo not drawn) | 1.6 µM |  |  |  |  |  |  |  |  |  |  |  | 
COc1ccc(CN2CC3CCC(=O)C2CN3Cc2ccccc2)cc1 (stereo not drawn) | 0.053 µM |  |  |  |  |  |  |  |  |  |  |  | 
C=CCN1C[C@@H]2[C@H](Oc3ccccc3)CC[C@H]1CN2Cc1ccc(OC)cc1OC |  | 4.05 µM | 0.469 µM | 5 | 11.7 µM | 15.3 µM | 7.09 µM | > 20 µM | 12.5 µM | 9.11 µM |  |  | 
C=CCN1CC2[C@@H](O)CCC1CN2Cc1ccc(OC)cc1 (stereo partly drawn) | 2.24 µM |  |  |  |  |  |  |  |  |  |  |  | 
COc1ccc(CN2C[C@@H]3[C@H](c4ccccc4)CC(=O)[C@H]2CN3Cc2ccccc2)cc1 |  |  |  |  | 18.3 µM | 20.5 µM | 10.3 µM | > 20 µM | 16.1 µM | 19.4 µM | 17% | 0% | 
C=CCN1C[C@@H]2[C@H](Oc3ccccc3)CC[C@H]1CN2Cc1ccc(OC)cc1 |  | 2.12 µM | 0.479 µM | 5 | 14 µM | 19.1 µM | 5.95 µM | > 20 µM | 15.8 µM | 12.7 µM |  |  | 
C=CCN1C[C@@H]2[C@H](OCc3ccccc3)CC[C@H]1CN2Cc1ccc(OC)cc1OC |  |  | 0.4 µM | 5 | 4.73 µM | 8.57 µM | 3.55 µM | 11.1 µM | 4.58 µM | 5.81 µM | 20% |  | 
COc1ccc(CN2CCN(Cc3ccccc3)[C@@H](CO)C2)cc1 | 0.012 µM |  |  |  |  |  |  |  |  |  |  |  | 
C=CCN1C[C@H]2c3[nH]c4ccc(OC)cc4c3C[C@@H]1CN2Cc1ccc(OC)cc1 |  |  |  |  | 16.1 µM | > 20 µM | 15.4 µM | > 20 µM | > 20 µM | > 20 µM | 37% | 44% | 
C=CCN1C[C@H]2[C@H](OCc3ccccc3)CC[C@@H]1CN2Cc1ccc(OC)cc1 |  | 0.091 µM | 6.46 µM |  | 11.2 µM | 14.3 µM | 4.61 µM | 19.9 µM | 12.7 µM | 9.13 µM |  |  | 70
CCCN1CC2C(=O)C[C@@H](c3ccccc3)C1CN2Cc1ccc(OC)cc1 (stereo partly drawn) |  |  |  |  | > 20 µM | > 20 µM | > 20 µM | > 20 µM | > 20 µM | > 20 µM | 40% | 11% | 
C=CCN1C[C@H]2/C(=C\c3ccccc3)CC[C@@H]1CN2Cc1ccc(OC)cc1 |  | 0.104 µM | 0.566 µM |  | 10.9 µM | 14.1 µM | 3.93 µM | 17.8 µM | 9.82 µM | 7.25 µM |  |  | 5
